The source made the active and inactive calls. The calls are words filed in the database; no cut-off is given here.
Assays:
[1] = test system: Peritoneal macrophage; test: Antiinflammatory activity in C57BL/6 mouse primary peritoneal macrophages assessed as inhibition of LPS-induced TNFalpha production at 10 uM preincubated for 30 mins followed by LPS stimulation and measured after 24 hrs by sandwich ELISA relative to control; format: functional; settings: C57BL/6, Peritoneal macrophage
Outline: (§1)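 Thioglycollate-elicited mouse peritoneal macrophages in RPMI-1640/10% FBS. Compound pretreatment for 30 min (10 μM for single-point screening, graded concentrations for dose-response), then 0.5 μg/mL LPS for 24 h. TNF-α and IL-6 in culture medium measured by sandwich ELISA and normalized to total protein in cell lysates; n = 3.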

[2] = test system: Mus musculus; test: Antiinflammatory activity in LPS-induced C57BL/6 mouse model of acute lung edema assessed as decrease in lung wet/dry ratio at 20 mg/kg/day, po for 3 days followed by LPS-stimulation measured after 6 hrs; format: functional, organism-based
Outline: (§2)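 Male C57BL/6 mice (18–22 g) randomized to four groups. Compound given orally in 0.5% CMC-Na at 10 or 20 mg/kg/day for 3 consecutive days; controls received vehicle. LPS challenge; killed 6 h later. Left-lung BALF (saline 3 × 0.5 mL) centrifuged at 1000 rpm, 10 min, 4 °C: supernatant used for protein and ELISA TNF-α/IL-6, pellet for total cell count. Serum cytokines also measured by ELISA. Wet/dry ratio from middle right lobe dried at 65 °C for 72 h. Lung sections (5 μm) stained with H&E or for CD68 by IHC (citrate antigen retrieval, pH 6.5; DAB detection); n = 3.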

[3] = test system: Peritoneal macrophage; test: Antiinflammatory activity in C57BL/6 mouse primary peritoneal macrophages assessed as inhibition of LPS-induced MCP1 mRNA expression preincubated for 30 mins followed by LPS stimulation and measured after 6 hrs by qRT-PCR analysis; format: functional, cell-based
Outline: (§3)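 Thioglycollate-elicited peritoneal macrophages (C57BL/6 mice, 3 mL 6% thioglycollate i.p.), harvested by PBS/30 μM EDTA lavage, cultured in RPMI-1640 with 10% FBS at 37 °C, 5% CO2. Pretreatment with compound at graded concentrations for 30 min, then LPS for 6 h. TRIZOL RNA extraction; qRT-PCR with values normalized to β-actin mRNA.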

[4] = test system: Mus musculus; test: Antiinflammatory activity in LPS-induced C57BL/6 mouse model of acute lung injury assessed as reduction in total cells in BALF at 10 to 20 mg/kg/day, po for 3 days followed by LPS-stimulation measured after 6 hrs by cell counting based method; format: functional, organism-based; outline: as §2
[5] = Stability of compound in pH 7.4 phosphate buffer at 20 uM measured up to 25 mins by UV-VIS spectroscopy; format: physicochemical; settings: pH 7.4, 25 min
[6] = test system: Mus musculus; test: Antiinflammatory activity in oral dosed LPS-induced C57BL/6 mouse model of acute lung injury assessed as reduction in TNF-alpha mRNA expression in lung tissue after 6 hrs by qRT-PCR analysis; format: functional, organism-based
Outline: (§4)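 Male C57BL/6 mice dosed orally with compound (10 or 20 mg/kg/day in 0.5% CMC-Na, 3 days), then LPS challenge. Lungs harvested 6 h later; RNA extracted with TRIZOL and TNF-α, IL-6, ICAM-1, VCAM-1 and MCP-1 mRNA measured by qRT-PCR.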

[7] = test system: Peritoneal macrophage; test: Antiinflammatory activity in C57BL/6 mouse primary peritoneal macrophages assessed as inhibition of LPS-induced VCAM1 mRNA expression preincubated for 30 mins followed by LPS stimulation and measured after 6 hrs by qRT-PCR analysis; format: functional, cell-based; outline: as §3
[8] = test system: Peritoneal macrophage; test: Antiinflammatory activity in C57BL/6 mouse primary peritoneal macrophages assessed as inhibition of LPS-induced IL-6 production at 10 uM preincubated for 30 mins followed by LPS stimulation and measured after 24 hrs by sandwich ELISA relative to control; format: functional; settings: C57BL/6, Peritoneal macrophage; outline: as §1
[9] = test system: Mus musculus; test: Antiinflammatory activity in oral dosed LPS-induced C57BL/6 mouse model of acute lung injury assessed as reduction in TNFalpha levels in serum for 3 days followed by LPS-stimulation measured after 6 hrs; format: functional, organism-based; outline: as §2
[10] = test system: Mus musculus; test: Antiinflammatory activity in oral dosed LPS-induced C57BL/6 mouse model of acute lung injury assessed as reduction in IL-6 mRNA expression in lung tissue after 6 hrs by qRT-PCR analysis; format: functional, organism-based; outline: as §4
[11] = species: Mus musculus; test: Inhibition of MAPK in C57BL/6 mouse primary peritoneal macrophages assessed as reduction in ERK phosphorylation at 10 uM preincubated for 30 mins followed by LPS-stimulation measured after 20 mins by Western blot analysis
Outline: (§5)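 Peritoneal macrophages pretreated with vehicle (DMSO) or 10 μM compound for 30 min, then 0.5 μg/mL LPS for 20 min. Total protein run on 10% SDS-PAGE and blotted to PVDF. p-JNK/JNK, p-p38/p38 and p-ERK/ERK detected by western blot and quantified by densitometry; n = 3.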

[12] = species: Mus musculus; test: Inhibition of MAPK in C57BL/6 mouse primary peritoneal macrophages assessed as reduction in JNK phosphorylation at 10 uM preincubated for 30 mins followed by LPS-stimulation measured after 20 mins by Western blot analysis; outline: as §5
[13] = test system: Mus musculus; test: Antiinflammatory activity in LPS-induced C57BL/6 mouse model of acute lung injury assessed as reduction in macrophage infiltration by measuring CD68 expression at 10 to 20 mg/kg/day, po for 3 days followed by LPS-stimulation measured after 6 hrs by immunohistochemistry; format: functional, organism-based; outline: as §2
[14] = test system: Mus musculus; test: Antiinflammatory activity in oral dosed LPS-induced C57BL/6 mouse model of acute lung injury assessed as reduction in ICAM-1 mRNA expression in lung tissue after 6 hrs by qRT-PCR analysis; format: functional, organism-based; outline: as §4
[15] = test system: Peritoneal macrophage; test: Antiinflammatory activity in C57BL/6 mouse primary peritoneal macrophages assessed as inhibition of LPS-induced TNFalpha mRNA expression preincubated for 30 mins followed by LPS stimulation and measured after 6 hrs by qRT-PCR analysis; format: functional, cell-based; outline: as §3
[16] = test system: Peritoneal macrophage; test: Antiinflammatory activity in C57BL/6 mouse primary peritoneal macrophages assessed as inhibition of LPS-induced TNFalpha production preincubated for 30 mins followed by LPS stimulation and measured after 24 hrs by sandwich ELISA; format: functional, cell-based; outline: as §1
[17] = test system: Mus musculus; test: Antiinflammatory activity in oral dosed LPS-induced C57BL/6 mouse model of acute lung injury assessed as reduction in VCAM-1 mRNA expression in lung tissue after 6 hrs by qRT-PCR analysis; format: functional, organism-based; outline: as §4
[18] = test system: Peritoneal macrophage; test: Antiinflammatory activity in C57BL/6 mouse primary peritoneal macrophages assessed as inhibition of LPS-induced IL-6 mRNA expression preincubated for 30 mins followed by LPS stimulation and measured after 6 hrs by qRT-PCR analysis; format: functional, cell-based; outline: as §3
[19] = test system: BEAS-2B; test: Cytotoxicity against human BEAS2B cells up to 50 uM; format: cell-based
Outline: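 BEAS-2B cells pretreated with compound at graded concentrations up to 50 μM for 30 min, then incubated without LPS for 24 h; compared against a DMSO group; n = 3.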

[20] = test system: Mus musculus; test: Antiinflammatory activity in oral dosed LPS-induced C57BL/6 mouse model of acute lung injury assessed as reduction in IL-6 levels in serum for 3 days followed by LPS-stimulation measured after 6 hrs; format: functional, organism-based; outline: as §2
[21] = test system: Peritoneal macrophage; test: Antiinflammatory activity in C57BL/6 mouse primary peritoneal macrophages assessed as inhibition of LPS-induced ICAM1 mRNA expression preincubated for 30 mins followed by LPS stimulation and measured after 6 hrs by qRT-PCR analysis; format: functional, cell-based; outline: as §3
[22] = test system: Mus musculus; test: Antiinflammatory activity in oral dosed LPS-induced C57BL/6 mouse model of acute lung injury assessed as reduction in TNFalpha levels in BALF for 3 days followed by LPS-stimulation measured after 6 hrs; format: functional, organism-based; outline: as §2
[23] = test system: Mus musculus; test: Antiinflammatory activity in LPS-induced C57BL/6 mouse model of acute lung injury assessed as restoration of normal alveolar structure at 10 to 20 mg/kg/day, po for 3 days followed by LPS-stimulation measured after 6 hrs by haematoxylin and eosin staining-based light microscopic analysis; format: functional, organism-based; outline: as §2
[24] = test system: Peritoneal macrophage; test: Antiinflammatory activity in C57BL/6 mouse primary peritoneal macrophages assessed as inhibition of LPS-induced IL-6 production preincubated for 30 mins followed by LPS stimulation and measured after 24 hrs by sandwich ELISA; format: functional, cell-based; outline: as §1
[25] = test system: Mus musculus; test: Antiinflammatory activity in LPS-induced C57BL/6 mouse model of acute lung injury assessed as reduction in total protein levels in BALF at 10 to 20 mg/kg/day, po for 3 days followed by LPS-stimulation measured after 6 hrs; format: functional, organism-based; outline: as §2
[26] = test system: Mus musculus; test: Antiinflammatory activity in oral dosed LPS-induced C57BL/6 mouse model of acute lung injury assessed as reduction in MCP-1 mRNA expression in lung tissue after 6 hrs by qRT-PCR analysis; format: functional, organism-based; outline: as §4
[27] = test system: Mus musculus; test: Antiinflammatory activity in oral dosed LPS-induced C57BL/6 mouse model of acute lung injury assessed as reduction in IL-6 levels in BALF for 3 days followed by LPS-stimulation measured after 6 hrs; format: functional, organism-based; outline: as §2
[28] = species: Mus musculus; test: Inhibition of MAPK in C57BL/6 mouse primary peritoneal macrophages assessed as reduction in P38 phosphorylation at 10 uM preincubated for 30 mins followed by LPS-stimulation measured after 20 mins by Western blot analysis; outline: as §5

Stability [5]: Stable
inhibition [11]: Active
inhibition [12]: Active
IC50 ([16]; C57BL/6, Peritoneal macrophage): 1230 nM
IC50 ([24]; C57BL/6, Peritoneal macrophage): 702 nM
inhibition [28]: Active
Structure (SMILES): O=C(Nc1ccc2c(c1)CCC2)c1cc(O)c(O)c(O)c1
inhibition at 10 µM [1]: 72.2%
Activity [2]: Active
inhibition [3]: Dose-dependent effect
Activity [4]: Active
Activity [6]: Active
inhibition [7]: Dose-dependent effect
inhibition at 10 µM [8]: 89%
inhibition [9]: Dose-dependent effect
Activity [10]: Active
Activity [13]: Active
Activity [14]: Active
inhibition [15]: Dose-dependent effect
inhibition [16]: Dose-dependent effect
Activity [17]: Active
inhibition [18]: Dose-dependent effect
Activity [19]: Non-Toxic
inhibition [20]: Dose-dependent effect
inhibition [21]: Dose-dependent effect
inhibition [22]: Dose-dependent effect
Activity [23]: Active
inhibition [24]: Dose-dependent effect
Activity [25]: Active
Activity [26]: Active
inhibition [27]: Dose-dependent effect
